Published values gathered from unrelated publications.
Compare with care: the assays were run in different laboratories.
Target: Serine/threonine-protein kinase DCLK3 (DCLK3, Homo sapiens, UniProt Q9C098)
Residues used in one study (Q9C098 1-648): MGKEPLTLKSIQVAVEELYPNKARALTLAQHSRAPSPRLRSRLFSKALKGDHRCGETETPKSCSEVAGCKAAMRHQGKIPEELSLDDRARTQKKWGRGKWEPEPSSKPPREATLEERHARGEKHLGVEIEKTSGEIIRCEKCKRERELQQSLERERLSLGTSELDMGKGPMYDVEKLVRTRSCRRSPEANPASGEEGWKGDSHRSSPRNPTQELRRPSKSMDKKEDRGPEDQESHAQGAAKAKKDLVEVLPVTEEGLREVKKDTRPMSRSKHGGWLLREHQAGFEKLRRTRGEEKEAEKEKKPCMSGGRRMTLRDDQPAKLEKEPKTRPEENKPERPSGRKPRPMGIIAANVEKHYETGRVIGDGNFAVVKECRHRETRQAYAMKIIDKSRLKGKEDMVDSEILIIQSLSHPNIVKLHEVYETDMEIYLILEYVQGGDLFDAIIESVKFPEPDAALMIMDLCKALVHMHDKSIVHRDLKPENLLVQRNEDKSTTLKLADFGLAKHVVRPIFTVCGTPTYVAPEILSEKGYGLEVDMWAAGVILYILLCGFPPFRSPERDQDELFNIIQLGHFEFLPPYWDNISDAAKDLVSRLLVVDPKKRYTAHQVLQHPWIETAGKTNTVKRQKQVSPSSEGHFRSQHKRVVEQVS

Cc1cnc(NC2CCOCC2)nc1-n1cnc(C(=O)NC(CN)c2cc(F)cc(Cl)c2)c1 (stereo not drawn)  remaining activity (enzyme activity; inhibitor; radiometric; 1 µM): 56%
COc1cc(Cl)c(C(=O)N[C@@H](CN[C@H]2CC[C@@H](N)CC2)Cc2ccc(C#N)cc2)cc1-c1ccc(CN[C@H](C)c2ccc(C)cc2)o1  remaining activity (enzyme activity; inhibitor; 1 µM): 89%
Nc1ncnc2occ(-c3ccc(NC(=O)Nc4cc(C(F)(F)F)ccc4F)cc3)c12  remaining signal (cell-free assay; inhibitor; 20 µM): 24%
COc1ccc2c(O[C@@H]3C[C@H]4C(=O)N[C@]5(C(=O)O)CC5/C=C\CCCCC[C@H](NC(=O)OC5CCCC5)C(=O)N4C3)cc(-c3csc(NC(=O)C(C)C)n3)nc2c1C (stereo partly drawn)  remaining binding (cell-free assay; competition with immobilised ligand; 1 µM): 96%
CN1CC(Oc2cnc(C#N)cc2-c2ccn3nc(NC(=O)C4CC4)cc3c2)C1  inhibition (enzyme activity; inhibitor; 1 µM): -4%
Cc1ccc(NC(=O)c2ccc(C)c(C(F)(F)F)c2)cc1C#Cc1nn(C2CCC(O)CC2)c2ncnc(N)c12 (stereo not drawn)  remaining signal (cell-free assay; 10 µM): 101%
Cc1cc(NC(=O)c2cccc3cc(-c4cccc5[nH]nc(N)c45)ccc23)ccc1F  activity vs control (enzyme activity; inhibitor; 0.1 µM): 110%
Cc1ccc(C(=O)Nc2ccc(CN3CCN(C)CC3)c(C(F)(F)F)c2)cc1C#Cc1cnc2cccnn12  remaining activity (enzyme activity; inhibitor; 23.5 nM): 100%
COc1cc(-c2cn(C3CCc4ccccc4N(CC(F)(F)F)C3=O)nn2)ccc1-n1ccc(C)n1 (stereo not drawn)  remaining binding (cell-free assay; competition with immobilised ligand; 1 µM): 100%
